Assay results published in ChEMBL document CHEMBL1152977, “Phenolic glycosides from Alangium salviifolium leaves with inhibitory activity on LPS-induced NO, PGE(2), and TNF-alpha production” (Bioorg Med Chem Lett, 2009).

Tests used:
RAW264.7 [1] = assay: Cytotoxicity against LPS-stimulated mouse RAW264.7 cells assessed as cell viability at 50 uM after 24 hrs by MTT assay; format: cell-based; settings: raw264.7, 24 h
Summary of the method: (§1)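 MTT viability assay on RAW 264.7 cells at up to 50 µM for 24 h, run both with and without LPS.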

RAW264.7 [2] = assay: Antiinflammatory activity in mouse RAW264.7 cells assessed as decrease in LPS-stimulated PGE2 production treated 1 hr before LPS challenge measured after 24 hrs by enzyme immunoassay; format: functional, cell-based
Summary of the method: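 Cells pre-incubated 1 h with compound (5, 25, 50 µM tested), then LPS 1 µg/mL for 24 h; PGE2 in culture medium quantified by EIA kit per manufacturer. NS-398 10 µM positive control; means ± S.E.M. of three independent experiments, Student's t-test versus LPS-treated group.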

RAW264.7 [3] = assay: Cytotoxicity against mouse RAW264.7 cells assessed as cell viability at 50 uM after 24 hrs by MTT assay; format: cell-based; settings: raw264.7, 24 h; summary of the method: as §1
RAW264.7 [4] = assay: Antiinflammatory activity in mouse RAW264.7 cells assessed as inhibition of LPS-stimulated NO production treated 1 hr before LPS challenge measured after 24 hrs by Griess reagent assay; format: functional, cell-based
Summary of the method: (§2)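 Culture medium (phenol red-free) collected after 1 h compound pretreatment then 24 h with LPS 1 µg/mL; mixed 1:1 with Griess reagent (1% sulfanilamide in 5% phosphoric acid plus 0.1% naphthylethylenediamine-HCl), 10 min room temperature, absorbance 550 nm. Nitrite quantified against NaNO2 serial-dilution standard curve, fresh medium as blank. L-NIL 10 µM positive control; means ± S.E.M., three independent experiments.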

RAW264.7 [5] = assay: Antiinflammatory activity in LPS-stimulated mouse RAW264.7 cells assessed as PGE2 production at 10 uM treated 1 hr before LPS challenge measured after 24 hrs by enzyme immunoassay (RVb=11.5 +/- 0.36 uM); format: functional
RAW264.7 [6] = assay: Antiinflammatory activity in LPS-stimulated mouse RAW264.7 cells assessed as TNFalpha production at 5 uM treated 1 hr before LPS challenge measured after 24 hrs by enzyme immunoassay (RVb=46.7 +/- 4.8 uM); format: functional
RAW264.7 [7] = assay: Antiinflammatory activity in LPS-stimulated mouse RAW264.7 cells assessed as TNFalpha production at 50 uM treated 1 hr before LPS challenge measured after 24 hrs by enzyme immunoassay (RVb=46.7 +/- 4.8 uM); format: functional
RAW264.7 [8] = assay: Antiinflammatory activity in LPS-stimulated mouse RAW264.7 cells assessed as TNFalpha production at 25 uM treated 1 hr before LPS challenge measured after 24 hrs by enzyme immunoassay (RVb=46.7 +/- 4.8 uM); format: functional
RAW264.7 [9] = assay: Antiinflammatory activity in LPS-stimulated mouse RAW264.7 cells assessed as NO production at 10 uM treated 1 hr before LPS challenge measured after 24 hrs by Griess reagent assay (RVb= 28.72 +/- 1.31 uM); format: functional; summary of the method: as §2

Row | Structure (SMILES) | Activity (RAW264.7 [1]) | Activity (RAW264.7 [2]) | Activity (RAW264.7 [3]) | Activity (RAW264.7 [4]) | Activity (RAW264.7 [5]) | Activity (RAW264.7 [6]) | Activity (RAW264.7 [7]) | Activity (RAW264.7 [8]) | Activity (RAW264.7 [9])
1 | COc1ccccc1/C=C/C(=O)OCc1ccc(O[C@@H]2O[C@H](CO)[C@@H](O)[C@H](O)[C@H]2O)c(O)c1 [SALVIIFOSIDE C] | Non-toxic | Dose-dependent effect | Non-toxic | Dose-dependent effect | – | – | – | – | –
2 | O=C(OCc1ccc(O[C@@H]2O[C@H](CO)[C@@H](O)[C@H](O)[C@H]2O)c(O)c1)c1ccccc1 [SALVIIFOSIDE A] | Non-toxic | Dose-dependent effect | Non-toxic | Dose-dependent effect | – | – | – | – | –
3 | CS(=O)(=O)Nc1ccc([N+](=O)[O-])cc1OC1CCCCC1 [NS-398] | – | – | – | – | 3.2 ng/mL | – | – | – | –
4 | O=C(/C=C/c1ccccc1O)OCc1ccc(O[C@@H]2O[C@H](CO)[C@@H](O)[C@H](O)[C@H]2O)c(O)c1 [SALVIIFOSIDE B] | Non-toxic | Dose-dependent effect | Non-toxic | Dose-dependent effect | – | 43.2 ng/mL | 11.2 ng/mL | 24.4 ng/mL | –
5 | CC(=N)NCCCC[C@H](N)C(=O)O [L-NIL] | – | – | – | – | – | – | – | – | 11.3 µM
